Assay results as given in ChEMBL document CHEMBL1177892, “Synthesis, anti-inflammatory and ulcerogenicity studies of some substituted pyrimido[1,6-a]azepine derivatives” (Eur J Med Chem, 2010).

Legend:
Rattus norvegicus [1] = experiment: Antiinflammatory activity in albino rat assessed as inhibition of carrageenan-induced paw oedema at […], ip administered 1 hr before carrageenan challenge measured after 3 hrs relative to control; assay type: functional; set-up: scale not given: the % may be the effect or the level left; conditions: in the assay text read “relative to diclofenac sodium” for “relative to control”
Outline: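 Albino rats of both sexes (120–150 g) were pre-hydrated with 3 ml water/rat by gastric tube. Oedema was induced by s.c. sub-plantar injection of 1% carrageenan gel into the right hind paw. Right and left paw dorso-ventral thickness was read with dial calipers at 1, 2 and 3 h. Inhibition % = (1 − Lt/Lc) × 100, using mean paw-thickness increase of treated versus control rats.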

Rattus norvegicus [2] = experiment: Antiinflammatory activity in ip dosed albino rat assessed as inhibition of carrageenan-induced paw oedema administered 1 hr before carrageenan challenge measured after 3 hrs relative to control; assay type: functional, organism-based
Outline: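 Carrageenan paw-oedema model in albino rats of both sexes (120–150 g), water-loaded with 3 ml by gastric tube. […] was calculated from doses of […], with paw-thickness inhibition read 3 h after sub-plantar injection of 1% carrageenan. Inhibition % = (1 − Lt/Lc) × 100.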

Rattus norvegicus [3] = experiment: Toxicity in albino rat at 20 mg/kg assessed as ulcer index; conditions: in vivo
Rattus norvegicus [4] = experiment: Toxicity in albino rat at 20 mg/kg assessed as ulcerogenicity; conditions: in vivo

Question: How did the Activity (Rattus norvegicus [1]) turn out when `N#CC1=C(NCC(=O)N2CCCCC2)N(c2ccccc2)C(=O)N2CCCCC(N3CCCC3)C12` (stereo not drawn) was run?
Answer: The Activity was 61.07%.

Question: `N#CC1=C(NCC(=O)N2CCOCC2)N(c2ccccc2)C(=O)N2CCCCC(N3CCCC3)C12` (stereo not drawn) was tested. Which Activity (Rattus norvegicus [1]) did it give?
Answer: Its Activity is 83.9%.

Question: For `N#CC1=C(/N=C/c2ccc([N+](=O)[O-])cc2)N(c2ccccc2)C(=O)N2CCCCC(N3CCCC3)C12` (stereo not drawn), which ED50 (Rattus norvegicus [2]) is on record?
Answer: The ED50 was 7.14 µmol/kg.

Question: What about the UI (Rattus norvegicus [3]) of the same molecule?
Answer: Its UI is 3.6.

Question: And the Activity (Rattus norvegicus [4])?
Answer: Its Activity is 2%.

Question: What about the Activity (Rattus norvegicus [1]) of the same molecule?
Answer: The Activity was 104.68%.

Question: Which UI (Rattus norvegicus [3]) does the source give for `N#CC1=C(/N=C/Nc2ccc([N+](=O)[O-])cc2)N(c2ccccc2)C(=O)N2CCCCC(N3CCCC3)C12` (stereo not drawn) here?
Answer: The UI was 4.8.

Question: What about the Activity (Rattus norvegicus [4]) of the same molecule?
Answer: Its Activity is 3%.

Question: And the Activity (Rattus norvegicus [1])?
Answer: Its Activity is 97.71%.

Question: With `N#CC1=C(NCC(=O)N2CCCC2)N(c2ccccc2)C(=O)N2CCCCC(N3CCCC3)C12` (stereo not drawn) as the molecule, how does the Activity (Rattus norvegicus [1]) read?
Answer: Its Activity is 63.93%.

Question: Which results are given for `N#CC1=C(N)N(c2ccccc2)C(=O)N2CCCCC(N3CCCC3)C12` (stereo not drawn)?
Answer: ED50 (Rattus norvegicus [2]): 6.61 µmol/kg; Activity (Rattus norvegicus [1]): 102.85%

Question: `CCOC(=O)C(=O)NC1=C(C#N)C2C(N3CCCC3)CCCCN2C(=O)N1c1ccccc1` (stereo not drawn) was tested. Which ED50 (Rattus norvegicus [2]) did it give?
Answer: Its ED50 is 9.13 µmol/kg.

Question: What about the UI (Rattus norvegicus [3]) of the same molecule?
Answer: The UI was 2.5.

Question: And the Activity (Rattus norvegicus [4])?
Answer: The Activity was 1%.

Question: What about the Activity (Rattus norvegicus [1]) of the same molecule?
Answer: The Activity was 104.45%.

Question: `N#CC1=C(/N=C/Nc2ccccc2)N(c2ccccc2)C(=O)N2CCCCC(N3CCCC3)C12` (stereo not drawn) was tested. Which Activity (Rattus norvegicus [1]) did it give?
Answer: The Activity was 90.52%.

Question: `N#CC1=C(NC(=O)c2ccccc2O)N(c2ccccc2)C(=O)N2CCCCC(N3CCCC3)C12` (stereo not drawn) was tested. Which Activity (Rattus norvegicus [1]) did it give?
Answer: The Activity was 74.65%.

Question: With `N#CC1=C(/N=C/c2ccccc2)N(c2ccccc2)C(=O)N2CCCCC(N3CCCC3)C12` (stereo not drawn) as the molecule, how does the Activity (Rattus norvegicus [1]) read?
Answer: Its Activity is 95.9%.

Question: For `COc1ccc(/C=N/C2=C(C#N)C3C(N4CCCC4)CCCCN3C(=O)N2c2ccccc2)cc1` (stereo not drawn), which Activity (Rattus norvegicus [1]) is on record?
Answer: Its Activity is 85.91%.

Question: Which Activity (Rattus norvegicus [1]) does the source give for `COc1ccc(N/C=N/C2=C(C#N)C3C(N4CCCC4)CCCCN3C(=O)N2c2ccccc2)cc1` (stereo not drawn) here?
Answer: Its Activity is 57.3%.

Question: What does the source list for `COC(=O)C(=O)NC1=C(C#N)C2C(N3CCCC3)CCCCN2C(=O)N1c1ccccc1` (stereo not drawn)?
Answer: ED50 (Rattus norvegicus [2]): 10.6 µmol/kg; UI (Rattus norvegicus [3]): 2.2; Activity (Rattus norvegicus [4]): 1%; Activity (Rattus norvegicus [1]): 100.79%

Question: For `N#CC1=C(NCN2CCCCC2)N(c2ccccc2)C(=O)N2CCCCC(N3CCCC3)C12` (stereo not drawn), which Activity (Rattus norvegicus [1]) is on record?
Answer: The Activity was 48.05%.

Question: With `N#Cc1c2n(c(=O)n(-c3ccccc3)c1=N)CCCCC2N1CCCC1` (stereo not drawn) as the molecule, how does the ED50 (Rattus norvegicus [2]) read?
Answer: The ED50 was 8.5 µmol/kg.

Question: What about the Activity (Rattus norvegicus [1]) of the same molecule?
Answer: The Activity was 106.62%.

Question: With `N#CC1=C(NCC(=O)O)N(c2ccccc2)C(=O)N2CCCCC(N3CCCC3)C12` (stereo not drawn) as the molecule, how does the ED50 (Rattus norvegicus [2]) read?
Answer: Its ED50 is 10.3 µmol/kg.

Question: And the UI (Rattus norvegicus [3])?
Answer: Its UI is 5.4.

Question: What about the Activity (Rattus norvegicus [4]) of the same molecule?
Answer: The Activity was 4%.

Question: What about the Activity (Rattus norvegicus [1]) of the same molecule?
Answer: Its Activity is 101.82%.

Question: Which Activity (Rattus norvegicus [1]) does the source give for `N#CC1=C(NCN2CCCC2)N(c2ccccc2)C(=O)N2CCCCC(N3CCCC3)C12` (stereo not drawn) here?
Answer: The Activity was 40.29%.

Question: `N#CC1=C(NC(=O)Cc2ccccc2Nc2c(Cl)cccc2Cl)N(c2ccccc2)C(=O)N2CCCCC(N3CCCC3)C12` (stereo not drawn) was tested. Which Activity (Rattus norvegicus [1]) did it give?
Answer: Its Activity is 76.71%.

Question: With `N#CC1=C(NCN2CCOCC2)N(c2ccccc2)C(=O)N2CCCCC(N3CCCC3)C12` (stereo not drawn) as the molecule, how does the Activity (Rattus norvegicus [1]) read?
Answer: Its Activity is 50.68%.

Question: What does the source list for `O=C([O-])Cc1ccccc1Nc1c(Cl)cccc1Cl.[Na+]` [DICLOFENAC SODIUM]?
Answer: ED50 (Rattus norvegicus [2]): 7.26 µmol/kg; UI (Rattus norvegicus [3]): 9; Activity (Rattus norvegicus [4]): 6%
